Source: ChEMBL document CHEMBL3244174, “Synthesis and biological activity of some new furan quaternary salts” (J Med Chem, 1977)
The source made the active and inactive calls. The rule behind the calls is not given here.

Columns and labels:
[1] = test system: Nippostrongylus brasiliensis; assay: Anthelmintic activity against larvae stage of Nippostrongylus brasiliensis infected in rat assessed as decrease in worm load at 250 mg/kg, po administered on day 8 post infection; format: functional, organism-based; parameters: dose 250 mg/kg
Procedure, shortened: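 Young male rats (25–30 g, University of Freiburg strain), 3 per compound, infected with 500 infective larvae; single 250 mg/kg oral dose on day 8. Worm loads of treated and control groups compared; 90% deparasitization taken as active. Whitlock–Bliss technique as modified by Steward.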

[2] = Acute toxicity in ip dosed mouse; format: organism-based; details: in vivo
Procedure, shortened: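 Mice dosed intraperitoneally; LD50 determined.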

[3] = test system: Enterococcus faecalis; assay: Antibacterial activity against Streptococcus faecalis ATCC 10541 assessed as growth inhibition after 24 hrs by dilution tube method; format: functional; details: ATCC 10541, 24 h
Procedure, shortened: (§1)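 Broth tube dilution in Tryptone Soya Broth, duplicate tubes at each concentration. MIC (μg/ml) was the highest dilution preventing visible growth. Nitrofurantoin run under the same conditions.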

[4] = test system: Salmonella typhi; assay: Antibacterial activity against Salmonella typhi 115 assessed as growth inhibition after 24 hrs by dilution tube method; format: functional, Salmonella enterica subsp. enterica serovar Typhi; details: Salmonella enterica, 115, 24 h
Procedure, shortened: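 Dilution tube method in Tryptone Soya Broth; MIC (μg/ml) taken as highest dilution preventing visible growth; duplicates at every concentration; nitrofurantoin reference run under same conditions.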

[5] = test system: Pseudomonas aeruginosa; assay: Antibacterial activity against Pseudomonas aeruginosa ATCC 10145 assessed as growth inhibition after 24 hrs by dilution tube method; format: functional; details: ATCC 10145, 24 h; procedure, shortened: as §1
[6] = test system: Candida albicans; assay: Antifungal activity against Candida albicans SKF 2270 assessed as growth inhibition by agar dilution method; format: functional
[7] = test system: Microsporum canis; assay: Antifungal activity against Microsporum canis VM-200 USPHS assessed as growth inhibition by agar dilution method; format: functional
[8] = test system: Escherichia coli; assay: Antibacterial activity against Escherichia coli 114 assessed as growth inhibition after 24 hrs by dilution tube method; format: functional; details: Escherichia coli, 114, 24 h; procedure, shortened: as §1
[9] = test system: Trichophyton rubrum; assay: Antifungal activity against Trichophyton rubrum 252 CSTM assessed as growth inhibition by agar dilution method; format: functional
[10] = test system: Trichophyton mentagrophytes; assay: Antifungal activity against Trichophyton mentagrophytes A-280 USPHS assessed as growth inhibition by agar dilution method; format: functional
[11] = test system: Staphylococcus aureus; assay: Antibacterial activity against Staphylococcus aureus ATCC 6538 assessed as growth inhibition after 24 hrs by dilution tube method; format: functional; details: ATCC 6538, 24 h; procedure, shortened: as §1
[12] = test system: Mycobacterium tuberculosis; assay: Antibacterial activity against Mycobacterium tuberculosis H37Rv assessed as growth inhibition by serial dilution method; format: functional
Procedure, shortened: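 M. tuberculosis H37Rv maintained on Lowenstein–Jensen medium; tested in Youman's medium by serial dilution.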

[13] = test system: Cryptococcus neoformans; assay: Antifungal activity against Cryptococcus neoformans 103 assessed as growth inhibition by agar dilution method; format: functional
[14] = test system: Nannizzia gypsea; assay: Antifungal activity against Microsporum gypseum 153 CSTM assessed as growth inhibition by agar dilution method; format: functional
[15] = test system: Klebsiella pneumoniae; assay: Antibacterial activity against Klebsiella pneumoniae ATCC 10031 assessed as growth inhibition after 24 hrs by dilution tube method; format: functional; details: ATCC 10031, 24 h; procedure, shortened: as §1
[16] = test system: Histoplasma capsulatum; assay: Antifungal activity against Histoplasma capsulatum RNSH Hi-70 1/2 assessed as growth inhibition by agar dilution method; format: functional
[17] = test system: Rodentolepis nana; assay: Anthelmintic activity against viable ova stage of Hymenolepis nana infected in rat assessed as decrease in intestinal worm load at 250 mg/kg, po measured on day 3; format: functional, organism-based; parameters: dose 250 mg/kg
Procedure, shortened: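 Young male rats (25–30 g, University of Freiburg strain) infected with 200 viable ova, then given a single 250 mg/kg oral dose. Worms from each rat's small intestine collected and scored on day 3. A mean score of 0–10% of control taken as active.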

[18] = test system: Agrobacterium tumefaciens; assay: Antibacterial activity against Agrobacterium tumefaciens NRRL B-36 assessed as growth inhibition after 24 hrs by dilution tube method; format: functional; details: NRRL B-36, 24 h; procedure, shortened: as §1

Structure (SMILES) | Activity [1] | LD50 [2] | MIC [3] | MIC [4] | MIC [5] | MIC [6] | MIC [7] | MIC [8] | MIC [9] | MIC [10] | MIC [11] | MIC [12] | MIC [13] | MIC [14] | MIC [15] | MIC [16] | Activity [17] | MIC [18]
C[N+](C)(CCCCCOc1c(Br)cc(Br)cc1Br)Cc1ccc(Br)o1.[Br-] | inactive | 25 mg/kg | 7.5 µg/mL | 50 µg/mL | 2 µg/mL | > 200 µg/mL | > 200 µg/mL | 100 µg/mL | > 200 µg/mL | > 200 µg/mL | 2 µg/mL | 10 µg/mL | 25 µg/mL | > 200 µg/mL | 1.5 µg/mL | 100 µg/mL | inactive | 25 µg/mL
Cc1cc(OCCCC[N+](C)(C)Cc2ccc(Br)o2)c(C(C)C)cc1Cl.[Br-] | inactive | 25 mg/kg | 7.5 µg/mL | > 200 µg/mL | 2.5 µg/mL | 50 µg/mL | 75 µg/mL | > 200 µg/mL | > 200 µg/mL | 50 µg/mL | 2.5 µg/mL | 7.5 µg/mL | 25 µg/mL | 50 µg/mL | 2.5 µg/mL | > 200 µg/mL | inactive | 25 µg/mL
Cc1cc(OCCCCC[N+](C)(C)Cc2ccc([N+](=O)[O-])o2)c(C(C)C)cc1Cl.[Br-] | inactive | 50 mg/kg | 10 µg/mL | 50 µg/mL | 2.5 µg/mL | > 200 µg/mL | 100 µg/mL | > 200 µg/mL | 100 µg/mL | > 200 µg/mL | 10 µg/mL | 5 µg/mL | 25 µg/mL | 100 µg/mL | 2.5 µg/mL | 100 µg/mL | inactive | 25 µg/mL
